The values below come from ChEMBL document CHEMBL3997810, “A Novel Potent Anticancer Compound Optimized from a Natural Oridonin Scaffold Induces Apoptosis and Cell Cycle Arrest through the Mitochondrial Pathway” (J Med Chem, 2017).

Active and inactive are the calls of the source. No cut-off for these calls is given here.

The test system of one data set is Mus musculus. Nature of the data set: Toxicity in Balb/c nude mouse xenografted with human MCF7 cells assessed as morphological changes in lungs at 20 mg/kg/day, iv for 4 weeks by hematoxylin and eosin staining based microscopic method. The data set is classed as organism-based. The note with it: in vivo, 672 h. An outline of the steps:
(§1)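 Male BALB/c nude mice aged six weeks received 1 × 10^6 MCF-7 cells subcutaneously in the right flank. After 7 d they were randomized and dosed 20 mg/kg iv once daily in 10% DMF/2% poloxamer/88% saline; saline control. Heart, liver, spleen, lung and kidney were fixed in 4% paraformaldehyde, paraffin-embedded, sectioned at 5 μm, H&E stained and examined microscopically.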
In general terms: A xenograft is tissue or cells of one species grown in another, often human tumour cells in immunodeficient mice.
As for `C=C1C(=O)[C@]23[C@H](O)[C@H]1CC[C@H]2[C@]12C=CCC(C)(C)[C@H]1[C@H](O)[C@]3(O)OC2`, the Activity entry was “Non-Toxic”.

For the next data set, the system named is MCF7. As to the kind of experiment: Cytotoxicity against human MCF7 cells at 10 to 50 uM after 24 hrs by LDH assay.
Conditions: not given
It counts as functional, cell-based. An outline of the steps: (§2)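 Membrane integrity assay on MCF-7 and Bel-7402 cells seeded at ~5 × 10^3 per well for 24 h, then given compounds at 10, 20 or 50 μM. Culture medium collected and assayed with CytoTox-ONE LDH reagent for 10 min, followed by stop solution. Fluorescence read at Ex 560/Em 590 nm. Expressed as percentage of unstimulated cells.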
For `C=C1C(=O)[C@]23[C@H](O)[C@H]1CC[C@H]2[C@]12C=CCC(C)(C)[C@H]1[C@H](O)[C@]3(O)OC2`, the result was inactive.

A further data set deals with Bel-7402. As to the kind of experiment: Cytotoxicity against human Bel7402 cells at 10 to 50 uM after 24 hrs by LDH assay. It counts as functional, cell-based.
Conditions: not given
An outline of the steps:
as §2
For the compound `C=C1C(=O)[C@]23[C@H](O)[C@H]1CC[C@H]2[C@]12C=CCC(C)(C)[C@H]1[C@H](O)[C@]3(O)OC2`, the outcome was inactive.

A further data set concerns Mus musculus. As to the kind of experiment: Toxicity in Balb/c nude mouse xenografted with human MCF7 cells assessed as morphological changes in spleen at 20 mg/kg/day, iv for 4 weeks by hematoxylin and eosin staining based microscopic method. The note with it: in vivo, 672 h. It counts as organism-based. The essentials:
as §1
Regarding `C=C1C(=O)[C@]23[C@H](O)[C@H]1CC[C@H]2[C@]12C=CCC(C)(C)[C@H]1[C@H](O)[C@]3(O)OC2`, the Activity result is listed as “Non-Toxic”.

The test system of a further data set is Bel-7402. Nature of the data set: Antiproliferative activity against human Bel7402 cells after 72 hrs by MTT assay. The data set is classed as functional, cell-based. The note with it: Bel-7402, 72 h. An outline of the steps:
(§3)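 MGC-803 and MCF-7 cells grown in DMEM (MCF-7 with 1× NEAA); Bel-7402 and K562 grown in RPMI 1640; all media with 10% FBS. Cells seeded at 3500/well, pre-incubated 24 h, then exposed to compounds in fresh medium (DMSO ≤0.25%) for 72 h at 37 °C. MTT read-out at 570 nm. Quadruplicate wells, repeated three times; means ± SD (n = 3).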
The term IC50 denotes the concentration that gives 50% inhibition. Compound `C=C1C(=O)[C@]23[C@H](O)[C@H]1CC[C@H]2[C@]12C=CCC(C)(C)[C@H]1[C@H](O)[C@]3(O)OC2` came in with an IC50 of 1590 nM.

The test system of another data set is MCF7. As to the kind of experiment: Antiproliferative activity against human MCF7 cells after 72 hrs by MTT assay. It counts as functional, cell-based. The note with it: MCF7, 72 h. An outline of the steps: as §3
In turn, `C=C1C(=O)[C@]23[C@H](O)[C@H]1CC[C@H]2[C@]12C=CCC(C)(C)[C@H]1[C@H](O)[C@]3(O)OC2` had an IC50 of 1990 nM.

A further data set deals with BEL-7404 tumor cell line. As to the kind of experiment: Antiproliferative activity against human Bel7404 cells after 48 hrs by MTT assay. It counts as functional, cell-based. The note with it: BEL-7404, 48 h. The essentials:
(§4)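 Colorimetric MTT assay. KB-3-1, NCI-H460 and Bel-7404 cells were seeded at 4000 cells/well; resistant KB/CP4, NCI-H460/MX20 and Bel-7404/CP20 were seeded at 7000 cells/well. Cells were pre-incubated 24 h at 37 °C, 5% CO2, then exposed to a compound concentration series for 48 h with DMSO ≤0.25%. Absorbance read at 570 nm. Quadruplicate wells, three repeats; means ± SD.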
(In general: Formazan colour is commonly taken as a measure of viable cells.)
Compound `C=C1C(=O)[C@]23[C@H](O)[C@H]1CC[C@H]2[C@]12C=CCC(C)(C)[C@H]1[C@H](O)[C@]3(O)OC2` showed an IC50 of 3910 nM. In other words, the single-digit micromolar range.

The test system of another data set is Mus musculus. Nature of the data set: Hepatotoxicity in Balb/c nude mouse xenografted with human MCF7 cells assessed as morphological changes in liver at 20 mg/kg/day, iv for 4 weeks by hematoxylin and eosin staining based microscopic method. It counts as toxicity, organism-based. The note with it: in vivo, 672 h. The essentials: (§5)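 Male BALB/c nude mice (6 weeks old) carrying subcutaneous MCF-7 xenografts (1 × 10^6 cells). Dosed iv 20 mg/kg daily for 28 days in 10% DMF/2% poloxamer/88% saline; six mice per group. Organs then fixed in 4% paraformaldehyde, paraffin-embedded, cut at 5 μm, stained with Harris hematoxylin and eosin-phloxine, and examined by light microscopy.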
On to `C=C1C(=O)[C@]23[C@H](O)[C@H]1CC[C@H]2[C@]12C=CCC(C)(C)[C@H]1[C@H](O)[C@]3(O)OC2`, for which the Activity result is reported as “Non-Toxic”.

In the next data set the test system is K562. As to the kind of experiment: Antiproliferative activity against human K562 cells after 72 hrs by MTT assay. The data set is classed as functional, cell-based. The note with it: K562, 72 h. An outline of the steps: as §3
For the compound `C=C1C(=O)[C@]23[C@H](O)[C@H]1CC[C@H]2[C@]12C=CCC(C)(C)[C@H]1[C@H](O)[C@]3(O)OC2`, half-maximal inhibition (IC50) required 220 nM.

Tested on in a further data set: not listed separately
As to the kind of experiment: Selectivity ratio of IC50 for human KB/CP4 cells to IC50 for human KB-3-1 cells.
Conditions: not given
As for `C=C1C(=O)[C@]23[C@H](O)[C@H]1CC[C@H]2[C@]12C=CCC(C)(C)[C@H]1[C@H](O)[C@]3(O)OC2`, the “Ratio IC50” value is reported as under 1.

Another data set concerns Mus musculus. Nature of the data set: Cardiotoxicity in Balb/c nude mouse xenografted with human MCF7 cells assessed as morphological changes in heart at 20 mg/kg/day, iv for 4 weeks by hematoxylin and eosin staining based microscopic method. It counts as toxicity, organism-based. The note with it: in vivo, 672 h. The essentials:
as §5
`C=C1C(=O)[C@]23[C@H](O)[C@H]1CC[C@H]2[C@]12C=CCC(C)(C)[C@H]1[C@H](O)[C@]3(O)OC2`: the Activity result is on record as “Non-Toxic”.

In a further data set the test system is Mus musculus. As to the kind of experiment: Nephrotoxicity in Balb/c nude mouse xenografted with human MCF7 cells assessed as morphological changes in kidney at 20 mg/kg/day, iv for 4 weeks by hematoxylin and eosin staining based microscopic method. The data set is classed as toxicity, organism-based. The note with it: in vivo, 672 h. An outline of the steps:
as §1
For the compound `C=C1C(=O)[C@]23[C@H](O)[C@H]1CC[C@H]2[C@]12C=CCC(C)(C)[C@H]1[C@H](O)[C@]3(O)OC2`, the Activity entry is recorded as “Non-Toxic”.

Tested on in another data set: not listed separately
Nature of the data set: Antiproliferative activity against human NCI-H460/MX20 cells after 48 hrs by MTT assay. It counts as functional, cell-based. The settings on record: NCI-H460/MX20, 48 h. The essentials: as §4
In the case of `C=C1C(=O)[C@]23[C@H](O)[C@H]1CC[C@H]2[C@]12C=CCC(C)(C)[C@H]1[C@H](O)[C@]3(O)OC2`, 11100 nM corresponded to half-maximal inhibition (IC50).

The next data set relates to MGC-803. Nature of the data set: Antiproliferative activity against human MGC803 cells after 72 hrs by MTT assay. It counts as functional, cell-based. The note with it: MGC-803, 72 h. The essentials: as §3
Turning to `C=C1C(=O)[C@]23[C@H](O)[C@H]1CC[C@H]2[C@]12C=CCC(C)(C)[C@H]1[C@H](O)[C@]3(O)OC2`, the IC50 turned out to be 1220 nM.

Tested on in the next data set: not listed separately
As to the kind of experiment: Antiproliferative activity against human KB/CP4 cells after 48 hrs by MTT assay. The note with it: KB/CP4, 48 h. The data set is classed as functional, cell-based. The essentials: as §4
Consider `C=C1C(=O)[C@]23[C@H](O)[C@H]1CC[C@H]2[C@]12C=CCC(C)(C)[C@H]1[C@H](O)[C@]3(O)OC2`, for which the IC50 came to 2980 nM.

The next data set has as its system Bel-7402. Nature of the data set: Antiproliferative activity against human Bel7402 cells at 1 uM after 72 hrs by MTT assay.
Conditions: not given
The data set is classed as functional, cell-based.
Turning to `C=C1C(=O)[C@]23[C@H](O)[C@H]1CC[C@H]2[C@]12C=CCC(C)(C)[C@H]1[C@H](O)[C@]3(O)OC2`, the result was Active.

Tested on in another data set: not listed separately
As to the kind of experiment: Antiproliferative activity against human BEL7404/CP20 cells after 48 hrs by MTT assay. The note with it: BEL7404/CP20, 48 h. The data set is classed as functional, cell-based. The essentials: as §4
Compound `C=C1C(=O)[C@]23[C@H](O)[C@H]1CC[C@H]2[C@]12C=CCC(C)(C)[C@H]1[C@H](O)[C@]3(O)OC2` returned an IC50 of 4980 nM. This lies in the single-digit micromolar range.

The subject of another data set is KB 3-1. Nature of the data set: Antiproliferative activity against human KB-3-1 cells after 48 hrs by MTT assay. The settings on record: KB 3-1, 48 h. The data set is classed as functional, cell-based. The essentials: as §4
As to `C=C1C(=O)[C@]23[C@H](O)[C@H]1CC[C@H]2[C@]12C=CCC(C)(C)[C@H]1[C@H](O)[C@]3(O)OC2`, it took 5160 nM to reach half-maximal inhibition (IC50).

The next data set relates to NCI-H460. Nature of the data set: Antiproliferative activity against human NCI-H460 cells after 48 hrs by MTT assay. It counts as functional, cell-based. The note with it: NCI-H460, 48 h. The essentials: as §4
The compound `C=C1C(=O)[C@]23[C@H](O)[C@H]1CC[C@H]2[C@]12C=CCC(C)(C)[C@H]1[C@H](O)[C@]3(O)OC2` gave an IC50 of 2690 nM.

The next data set has as its system MCF7. Nature of the data set: Antitumor activity against human MCF7 cells xenografted in Balb/c nude mouse assessed as tumor growth inhibition at 20 mg/kg/day, iv for 4 weeks relative to control. It counts as functional. The note with it: 672 h, read-out: TGI. An outline of the steps:
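Six-week-old male BALB/c nude mice received 1 × 10^6 MCF-7 cells subcutaneously in the right flank. After 7 d of tumor growth, mice were randomized into groups of six. Dosing was 20 mg/kg iv once daily for 28 days in 10% DMF/2% poloxamer/88% saline. Tumor volume (L × W²/2) and body weight were recorded every 2 days. Inhibition = (1 − mean treated/control tumor weight) × 100%.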
With `C=C1C(=O)[C@]23[C@H](O)[C@H]1CC[C@H]2[C@]12C=CCC(C)(C)[C@H]1[C@H](O)[C@]3(O)OC2`, the inhibition in vivo at 20 mg/kg/day turned out to be 61.6%.

A further data set relates to Mus musculus. Nature of the data set: Toxicity in Balb/c nude mouse xenografted with human MCF7 cells assessed as changes in body weight at 20 mg/kg/day, iv for 4 weeks measured once in 2 days during compound dosing. The data set is classed as organism-based. The settings on record: in vivo. The essentials:
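Mice received 1 × 10^6 tumor cells subcutaneously in the right flank: MCF-7 in male BALB/c nude mice aged six weeks, H22 in male ICR mice aged five weeks. After 7 d they were randomized (six or eight per group). Dosing was 20 mg/kg iv daily in 10% DMF/2% poloxamer/88% saline for 21 or 28 days; saline control. Body weight was recorded every 2 days.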
In the case of `C=C1C(=O)[C@]23[C@H](O)[C@H]1CC[C@H]2[C@]12C=CCC(C)(C)[C@H]1[C@H](O)[C@]3(O)OC2`, the Activity entry is “Non-Toxic”.
